# Only some compounds are listed: those with a hit (about 2% of all), similar ones and a draw of the others.
# ARNT-TACC3 inh = disruptors of human ARNT/TACC3 interaction; AID 623870; inhibition, % at 9.99 µM; AlphaScreen His-ARNT PAS-B/GST-TACC3 binding, luminescence; TACC3 fragment carries E629A point mutation; Q9Y6A5; hit rate 0.66% among 390,000;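 active = mean inhibition of replicates at least 50% and at least half of replicates each reaching 50%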;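 note: 0% = complete ARNT plus TACC3 wells and 100% = ARNT alone without TACC3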
# XiGFP reactiv = activators of X-chromosome reactivation in mouse fibroblasts | activation, % at 7.58 µM | hit rate 0.055% among 360,000 | AID 743238 | XiGFP mouse fibroblasts, % GFP-positive cells imaging, 3 d; cells co-treated with 5-aza-dC sensitizer; scaled so ellipticine positive control = 100%;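 active = mean normalized replicate activation at least 10% and every replicate at or above 10%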;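 note: 0% = median of on-plate neutral control wells and 100% = ellipticine 6 µM median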
#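 material = 68-5-11 XiGFP fibroblast line | medium = DMEM plus 5-aza-dC sensitizer | schedule = 3 days compound exposure | benchmarks = positive control ellipticine, 6 µM final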
# SR-BI uptake up = activators of SR-BI mediated HDL lipid uptake; hit rate 0.096% among 320,000; activation, % at 12.5 µM; AID 504775; CHO ldlA[mSR-BI] cells, DiI-HDL uptake fluorescence, 3 h; 100 = double the neutral-control signal;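 active = mean replicate activation of at least 60% and every replicate at or above 60%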;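 note: 0% = median plate neutral-control signal and 100% = twice that signal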
#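 Material – SR-BI-overexpressing, LDLR-lacking CHO cells · Medium – BSA-supplemented, HEPES-buffered Ham's F12, pH 7.4 · Doses – single concentration · Times – compound with DiI-HDL co-incubation, 3 h at 37 °C · Measured by – bottom-read fluorescence, 550/595 nm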
# NSD2 inh = NSD2 (human) methyltransferase inhibition. O96028. NSD2 peptide methylation, AlphaScreen, 120 min. inhibition, % at 12.5 µM. hit rate 0.54% among 310,000. AID 743445; in the data active = inhibition above about 50%
# sPLA2-III inh = Blocks human group III sPLA2 activity; Q9NZ20; QFRET BODIPY PC-A2 liposome hydrolysis, fluorescence; inhibition, % at 12.2 µM; hit rate 0.56% among 370,000; AID 743126;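 active = inhibition above mean plus 3 SD of compounds lying within the high and low control bounds, cut at about 19% in these data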;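 note: 0% = median of test compound wells and 100% = no enzyme DMSO wells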
# SR-BI DiI inh = blocks mouse SR-BI lipid uptake from DiI-HDL | hit rate 0.96% among 320,000 | Q61009 | inhibition, % at 12.5 µM | AID 488896 | ldlA[mSR-BI] CHO cells, DiI-HDL uptake fluorescence, 3 h;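 active = mean replicate inhibition of at least 70% and a set share of replicates each scoring 70 or more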;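 note: 0% = median of neutral control wells and 100% = median of positive control wells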
# Target sequence (Q61009 whole entry, looked up): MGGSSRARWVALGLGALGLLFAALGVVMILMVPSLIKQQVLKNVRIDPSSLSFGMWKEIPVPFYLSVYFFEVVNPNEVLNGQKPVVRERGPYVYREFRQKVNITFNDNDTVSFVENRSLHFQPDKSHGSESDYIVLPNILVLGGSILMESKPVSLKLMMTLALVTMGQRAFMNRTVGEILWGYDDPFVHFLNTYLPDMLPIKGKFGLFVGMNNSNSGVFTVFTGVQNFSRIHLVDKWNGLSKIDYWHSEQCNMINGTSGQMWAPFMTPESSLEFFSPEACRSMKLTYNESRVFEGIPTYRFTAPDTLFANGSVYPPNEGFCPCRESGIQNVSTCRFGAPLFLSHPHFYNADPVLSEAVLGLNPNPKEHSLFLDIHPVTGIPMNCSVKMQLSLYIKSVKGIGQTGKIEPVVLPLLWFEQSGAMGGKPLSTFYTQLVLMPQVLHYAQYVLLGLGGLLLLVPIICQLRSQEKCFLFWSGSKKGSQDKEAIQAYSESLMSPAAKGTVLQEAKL
# * hit, by the source's call; . = no result given; + = active, no number.
SMILES,ARNT-TACC3 inh,XiGFP reactiv,SR-BI uptake up,NSD2 inh,sPLA2-III inh,SR-BI DiI inh
CC[C@@H]1Cc2[nH]c(=O)[nH]c(=O)c2[C@H](c2ccc(Cl)cc2)O1,.,0,.,.,-6,.
CCCCC/C=N/NC(=O)c1[nH]c2ccc([N+](=O)[O-])cc2c1C,-7,0,-98,1,-6,98*
COc1ccc(NC(=O)CCC(=O)N(Cc2ccc(OC)c(OC)c2)c2nccs2)c(OC)c1,6,0,-30,3,-1,30
C=C(C)Cn1c(SCC(=O)N/N=C(\C)c2ccc(Br)cc2)nnc1-c1ccc(Br)cc1,.,.,.,9,11,.
Nc1nc(-c2ccccc2)c(-c2ccccc2)s1,2,.,-1,6,-4,1
CC(C)OCCCNC(=O)c1cc2c(s1)CS(=O)(=O)C2,-2,.,29,0,4,-29
CCOC(=O)[C@H]1[C@H]2COc3ccc(Cl)cc3[C@@H]2N2C(=O)c3ccc(Cl)cc3NC(=O)[C@@]12C,15*,0,-13,.,5,13
CCN(CC(=O)Nc1ccc2c(c1)OCCO2)C(=O)c1cc(=O)[nH]c2ccccc12,-2,0,-4,-3,11,4
COc1ccc2nc(C)cc(NCc3ccc(F)cc3)c2c1,7,97*,-1,-1,-4,1
Cc1ccccc1Cn1cnc2c(NS(C)(=O)=O)c(C)c(C)cc21,-1,.,-23,3,-6,23
C[C@@H]1CN([C@@H](C)CO)C(=O)c2cc(/C=C/c3ccccc3)cnc2O[C@@H]1CN(C)S(=O)(=O)c1ccccc1,1,0,.,.,.,.
CCOC(=O)c1c(CN2CCC(C)CC2)oc2ccc(OC)cc12,2,.,-17,6,-7,17
O=C(/C=C/c1cc([N+](=O)[O-])ccc1OC(F)F)Nc1cccc(OC(F)F)c1,-5,0,-75,-2,-2,75*
COc1ccc(C2CC(=O)c3sc(N)nc3C2)cc1 (centres undefined),-31,.,12,3,4,-12
Nc1ccc2c(c1)C/C(=C/c1ccco1)C2=O,-1,0,29,-1,22*,-29
CC(=O)c1cccc(N2C(=O)C3C4CCC(C4=C(C)C)C3C2=O)c1 (centres undefined),-10,0,24,-3,-6,-24
O=c1ccc(-c2ccc(S(=O)(=O)NCC3CCN(Cc4ccccc4F)CC3)s2)n[nH]1,50*,0,-15,1,-22,15
CCOc1ccc(NC(=O)Cn2nnc(C(=O)NCCc3ccc(OC)c(OC)c3)c2N)cc1,-4,.,-74,0,-13,74*
Cc1ccc(CNC2=NCCCCC2)n1C,-2,.,-6,-2,0,6
C[C@H]1CN([C@@H](C)CO)C(=O)Cc2cc(N(C)C)ccc2O[C@H]1CN(C)C,-2,0,.,.,.,.
CCn1c(C)nc2cc(C(=O)N/N=C(\C)c3ccc(OC)cc3O)ccc21,1,0,-88,4,9,88*
CC(C(=O)c1ccccc1)n1c(N2CCOCC2)nc2c1c(=O)n(C)c(=O)n2C (centres undefined),21,.,63*,5,-7,-63
C=CCCC(=O)Nc1nc(C)c(-c2csc(Nc3cc(Cl)ccc3OC)n2)s1,-5,0,-87,.,1,87*
Cc1ccc(Nc2c([N+](=O)[O-])cc(C(=O)N3CC(=O)Nc4ccccc43)cc2[N+](=O)[O-])c(C)c1,-9,.,-75,12,16,75*
Cc1cc(OC(=O)c2cccc([N+](=O)[O-])c2)c(C)cc1CN1CCOCC1,9,0,0,5,-1,0
SMILES,ARNT-TACC3 inh,XiGFP reactiv,SR-BI uptake up,NSD2 inh,sPLA2-III inh,SR-BI DiI inh
Cc1cc(SCC(=O)Nc2cccc(S(=O)(=O)N3CCOCC3)c2)nc2ccccc12,-6,0,-79,1,-15,79*
Cc1cccnc1CCNC(=O)CCc1nnc(CCc2ccccc2)o1,-3,0,.,.,0,.
CCNS(=O)(=O)c1ccc(NC(=S)N2CCc3ccccc32)cc1,53*,0,-11,1,-3,11
COc1cccc(OC)c1C(=O)Nc1ccc2c(c1)N(S(=O)(=O)c1cccs1)CCC2,0,0,-77,-6,7,77*
COCCn1c(-c2ccccc2)nc2ccccc21,-13,2,31,-3,12,-31
C=CCn1c(CNc2ccccc2)nnc1SCC(=O)N/N=C/c1ccc(O)cc1O,58*,.,16,2,-40,-16
Cc1cc(OCC(=O)NC(C)(C)C)ccc1Cl,-3,0,-14,-2,11,14
O=C(NNc1nc2c(F)cccc2s1)C1COc2ccccc2O1 (centres undefined),-11,0,11,-1,18,-11
Cc1ccc2[nH]c3nc(NN)nnc3c2c1,61*,0,10,-1,2,-10
COc1ccc(C(=O)O)cc1S(=O)(=O)N1CCCc2ccccc21,11*,0,-8,1,-4,8
O=[N+]([O-])c1ccc(/C=N/N/C(=N/c2ccccn2)c2ccccn2)cc1,16,.,2,0,16,-2
COCC(C)N1CC(O)=C(c2nc(-c3ccc(Cl)cc3)cs2)C1=N (centres undefined),-5,0,-82,-2,1,82*
O=C(N/N=C/C1=C(N2CCOCC2)C(=C\c2ccccc2)/CC1)Nc1ccccc1,0,0,-74,0,-5,74*
CN1/C(=C/c2cc[n+](C)c3ccccc23)C=Cc2ccccc21,16,.,-5,.,.,5
O=c1[nH][nH]cc1C=Nc1cc(Cl)ccc1O,49*,0,14,.,6,-14
CCOC(=O)[C@]12CCCC=C1N(Cc1ccccc1)C(=O)[C@H](CC(=O)NCc1ccccc1)C2,.,0,.,.,4,.
CCOC(=O)c1ccc(-n2[nH]c(-c3ccccc3)cc2=O)cc1,5,.,-5,.,1,5
COc1cc(NC(=O)c2ccc([N+](=O)[O-])o2)ccc1NC(=O)c1ccco1,-5,0,-67,1,1,67
CCOc1cc(-c2nnc(-c3ccco3)o2)cc(OCC)c1OCC,-6,.,-77,3,-1,77*
Cn1cc(S(=O)(=O)N2CCN(c3ccccc3F)CC2)c(=O)n(C)c1=O,-3,0,3,.,2,-3
C=CCNC(=S)N1N=C(c2ccco2)CC1c1ccco1 (centres undefined),+,0,6,5,-2,-6
CCC(=O)N[C@H]1CC[C@@H](CC(=O)NCC2CC2)O[C@H]1CO,.,0,.,.,.,.
NC(=S)N/N=C/c1ccc(-c2ccc(Cl)c(Cl)c2)o1,-3,.,-86,1,10,86*
O=C(Nc1ccc(Cl)c(S(=O)(=O)N2CCOCC2)c1)c1cc(-c2ccccn2)nc2ccccc12,1,0,-83,-1,-5,83*
